Results published in ChEMBL document CHEMBL4270555, “Synthesis and biological evaluation of magnolol derivatives as melatonergic receptor agonists with potential use in depression” (Eur J Med Chem, 2018).

Columns and labels:
[1] = target: Melatonin receptor type 1A (Homo sapiens, UniProt P48039); assay: Agonist activity at human MT1 receptor expressed in HEK293 cells at 1 mM after 24 hrs by Fluo-8 dye-based calcium assay relative to control; type: functional, cell-based
How it was run: (§1)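 Fluo-8 calcium assay in HEK293 cells stably expressing human MT1 or MT2, seeded 4×10^4/well and incubated 24 h. Compounds tested at 1.00 mM, agomelatine positive control at 3.33 µM; fluorescence at ex 485/em 525 nm. Agonism expressed as mean ± SD, n = 3.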

[2] = target: T1, Melatonin receptor type 1B (Homo sapiens) (UniProt P49286); assay: Agonist activity at human MT2 receptor expressed in HEK293 cells at 1 mM after 24 hrs by Fluo-8 dye-based calcium assay relative to control; type: functional, cell-based; how it was run: as §1
T1 sequence (whole entry): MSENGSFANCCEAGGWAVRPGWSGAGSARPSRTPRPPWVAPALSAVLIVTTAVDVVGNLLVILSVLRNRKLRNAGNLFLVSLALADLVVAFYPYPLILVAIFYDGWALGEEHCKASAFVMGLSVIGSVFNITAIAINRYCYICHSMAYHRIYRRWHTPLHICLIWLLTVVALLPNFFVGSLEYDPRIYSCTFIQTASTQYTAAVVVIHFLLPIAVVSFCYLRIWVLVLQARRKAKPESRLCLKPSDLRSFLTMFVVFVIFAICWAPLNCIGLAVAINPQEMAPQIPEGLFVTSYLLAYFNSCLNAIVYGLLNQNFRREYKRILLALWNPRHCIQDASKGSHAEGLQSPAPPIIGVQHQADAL

[3] = target: T1, Melatonin receptor type 1B (Homo sapiens); assay: Potency index, ratio of compound effect to magnolol effect for human MT2 receptor; type: functional
[4] = Retention time of the compound by UPLC-IT-TOF-MS analysis; type: physicochemical
How it was run: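 Retention on C18 column (100 × 2.1 mm, 1.8 µm) at 30 °C; mobile phase A 0.05% formic acid in water, B 0.05% formic acid in acetonitrile, 0.2 mL/min, linear 5–100% B over 0–18.0 min; IT-TOF-MS detection in positive and negative modes.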

[5] = Drug level in Sprague-Dawley rat urine treated with Magnolol-4'-O-beta-D-glucopyranoside at 100 mg/kg, po by UPLC-IT-TOF-MS analysis; type: ADME, organism-based; details: in vivo
How it was run: (§2)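 Rats (n = 6) housed in metabolic cages received 100.0 mg/kg orally; controls received 0.5% CMC-Na. Plasma, urine and faeces were collected and analyzed by LC-IT-TOF-MS on a C18 column at 30 °C. Gradient 5–100% acetonitrile with 0.05% formic acid over 18 min at 0.2 mL/min; positive and negative ion MS/MS.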

[6] = Drug level in Sprague-Dawley rat plasma treated with Magnolol-4'-O-beta-D-glucopyranoside at 100 mg/kg, po by UPLC-IT-TOF-MS analysis; type: ADME, organism-based; details: in vivo; how it was run: as §2
[7] = Drug level in Sprague-Dawley rat feces treated with Magnolol-4'-O-beta-D-glucopyranoside at 100 mg/kg, po by UPLC-IT-TOF-MS analysis; type: ADME, organism-based; details: in vivo; how it was run: as §2

Sequence of Melatonin receptor type 1A (P48039 whole entry): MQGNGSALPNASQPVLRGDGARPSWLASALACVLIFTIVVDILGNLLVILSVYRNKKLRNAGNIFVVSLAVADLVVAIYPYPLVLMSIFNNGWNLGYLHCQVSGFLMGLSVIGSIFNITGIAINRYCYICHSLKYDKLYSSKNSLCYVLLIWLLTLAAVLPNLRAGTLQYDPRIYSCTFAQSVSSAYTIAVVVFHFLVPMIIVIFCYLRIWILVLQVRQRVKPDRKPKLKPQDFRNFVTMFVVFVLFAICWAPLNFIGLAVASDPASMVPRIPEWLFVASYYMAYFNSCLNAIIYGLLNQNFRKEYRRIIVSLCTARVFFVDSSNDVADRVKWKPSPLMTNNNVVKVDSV

Activity [1]	Activity [2]	Ratio [3]	Retention_time [4]	Drug metabolism [5]	Drug metabolism [6]	Drug metabolism [7]	Structure (SMILES)
32%	69.7%	3.5 to 4.5					C=CCc1ccc(O)c(-c2cc(CC=C)ccc2OC(=O)CCCCl)c1
			11.32 min	Metabolite_Detected	Metabolite_Detected	Metabolite_Detected	C=CCc1ccc(OC)c(-c2cc(CC=C)ccc2O[C@@H]2O[C@H](CO)[C@@H](O)[C@H](O)[C@H]2O)c1
2.97%	10.8%		10.63 min	Metabolite_Detected		Metabolite_Detected	C=CCc1ccc(O[C@@H]2O[C@H](CO)[C@@H](O)[C@H](O)[C@H]2O)c(-c2cc(CC=C)ccc2O[C@@H]2O[C@H](CO)[C@@H](O)[C@H](O)[C@H]2O)c1
			10.88 min	Metabolite_Detected			C=CC(=O)c1ccc(O[C@@H]2O[C@H](CO)[C@@H](O)[C@H](O)[C@H]2O)c(-c2cc(C(O)C=C)ccc2O)c1 (some centres undefined)
			12.4 min	Metabolite_Detected			C=CCc1ccc(OC)c(-c2cc(CC=C)ccc2O[C@@H]2O[C@H](C(=O)O)[C@@H](O)[C@H](O)[C@H]2O)c1
			9.15 min	Metabolite_Detected			C=CCc1ccc(O)c(-c2cc(C(O)C=C)ccc2O[C@@H]2O[C@H](CO)[C@@H](O)[C@H](O)[C@H]2O)c1 (some centres undefined)
8.14%	2.11%						C=CCc1ccc(OC(=O)CCCCl)c(-c2cc(CC=C)ccc2OC(=O)CCCCl)c1
-1.55%	5.17%						C=CCc1ccc(O)c(-c2cc(CC=C)ccc2OC(=O)c2ccc(N)cc2)c1
			9.24 min			Metabolite_Detected	C=CCc1ccc(OS(=O)(=O)O)c(-c2cc(C(O)C=C)ccc2O[C@@H]2O[C@H](CO)[C@@H](O)[C@H](O)[C@H]2O)c1 (some centres undefined)
			10.59 min	Metabolite_Detected			C=CCc1ccc(O)c(-c2cc(C(=O)C=C)ccc2O[C@@H]2O[C@H](CO)[C@@H](O)[C@H](O)[C@H]2O)c1
			7.55 min			Metabolite_Detected	C=CC(O)c1ccc(O)c(-c2cc(CCC)ccc2OS(=O)(=O)O)c1 (centres undefined)
-1.86%	-2.52%						C=CCc1ccc(OC(C)=O)c(-c2cc(CC=C)ccc2OC(C)=O)c1
56.8%	25.6%						C=CCc1ccc(O)c(-c2cc(CC=C)ccc2OC(=O)/C=C/c2ccccc2)c1
			11.06 min	Metabolite_Detected		Metabolite_Detected	C=CC(O)c1ccc(O)c(-c2cc(C(O)C=C)ccc2O)c1 (centres undefined)
31%	89%	3.5 to 4.5					C=CCc1ccc(O)c(-c2cc(CC=C)ccc2O[C@@H]2O[C@H](CO)[C@@H](OC(C)=O)[C@H](OC(C)=O)[C@H]2O)c1
			9.05 min	Metabolite_Detected			C=CC(=O)c1ccc(O)c(-c2cc(C(=O)CC)ccc2OS(=O)(=O)O)c1
			8.7 min	Metabolite_Detected			C=CC(O)c1ccc(O[C@@H]2O[C@H](C(=O)O)[C@@H](O)[C@H](O)[C@H]2O)c(-c2cc(CC(C)O)ccc2OC)c1 (some centres undefined)
			9.47 min	Metabolite_Detected			C=CC(=O)c1ccc(O[C@@H]2O[C@H](C(=O)O)[C@@H](O)[C@H](O)[C@H]2O)c(-c2cc(C(O)C=C)ccc2O)c1 (some centres undefined)
40.2%	20%		14.33 min	Metabolite_Detected		Metabolite_Detected	C=CCc1ccc(O)c(-c2cc(CC=C)ccc2O)c1 [MAGNOLOL]
7.09%	0.04%						C=CCc1ccc(O[C@@H]2O[C@H](COC(C)=O)[C@@H](OC(C)=O)[C@H](OC(C)=O)[C@H]2OC(C)=O)c(-c2cc(CC=C)ccc2O[C@@H]2O[C@H](COC(C)=O)[C@@H](OC(C)=O)[C@H](OC(C)=O)[C@H]2OC(C)=O)c1
			9.94 min	Metabolite_Detected		Metabolite_Detected	C=CCc1ccc(O[C@@H]2O[C@H](C(=O)O)[C@@H](O)[C@H](O)[C@H]2O)c(-c2cc(CC=C)ccc2O[C@@H]2O[C@H](CO)[C@@H](O)[C@H](O)[C@H]2O)c1
